Laboratory results as given in ChEMBL document CHEMBL3763095, “Naphtho[1',2':4,5]imidazo[1,2-a]pyridine-5,6-diones: Synthesis, enzymatic reduction and cytotoxic activity” (Bioorg Med Chem Lett, 2016).

How the values were obtained:
Parameters in all cases: species or system Homo sapiens
[1] = substrate: O=C1C(=O)c2c(nc3ccccn23)-c2ccc([N+](=O)[O-])cc21; assay: (§1) Activity of NADPH:cytochrome P-450R (unknown origin) assessed as NADPH oxidation by spectrophotometric analysis
Summary of the method: (§2)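 Initial rates of enzymatic reduction measured at varied compound concentrations with NADPH fixed at 150 µM. Reactivity expressed as apparent second-order k_cat/K_m, taken as the efficiency of reduction by the reduced free enzyme (ping-pong scheme).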

[2] = substrate: O=C1C(=O)c2c(nc3ccc(Cl)cn23)-c2ccccc21; assay: as §1; summary of the method: as §2
[3] = substrate: O=C1C(=O)c2c(nc3ccc(Br)cn23)-c2ccccc21; assay: as §1; summary of the method: as §2
[4] = substrate: O=C1C(=O)c2c(nc3ccc(C(F)(F)F)cn23)-c2ccccc21; assay: as §1; summary of the method: as §2
[5] = substrate: Cc1ccc2nc3c(n2c1)C(=O)C(=O)c1ccccc1-3; assay: as §1; summary of the method: as §2
[6] = substrate: Cc1ccn2c3c(nc2c1)-c1ccccc1C(=O)C3=O; assay: as §1; summary of the method: as §2
[7] = substrate: O=C1C(=O)c2c(nc3ccccn23)-c2ccccc21; assay: as §1; summary of the method: as §2
[8] = substrate: O=C1C(=O)c2c(nc3ccc(F)cn23)-c2ccccc21; assay: as §1; summary of the method: as §2
[9] = substrate: Cc1cccn2c3c(nc12)-c1ccccc1C(=O)C3=O; assay: as §1; summary of the method: as §2
[10] = substrate: COc1ccc2nc3c(n2c1)C(=O)C(=O)c1ccccc1-3; assay: as §1; summary of the method: as §2
[11] = substrate: O=C1C(=O)c2c(nc3ccc4ccccc4n23)-c2ccccc21; assay: as §1; summary of the method: as §2
[12] = substrate: O=C1C(=O)c2c(nc3ncccn23)-c2ccccc21; assay: as §1; summary of the method: as §2
[13] = substrate: O=C1C(=O)c2c(nc3ccc([N+](=O)[O-])cn23)-c2ccccc21; assay: as §1; summary of the method: as §2

B1: NADPH--cytochrome P450 reductase (Homo sapiens) (protein)
chain: MGDSHVDTSSTVSEAVAEEVSLFSMTDMILFSLIVGLLTYWFLFRKKKEEVPEFTKIQTLTSSVRESSFVEKMKKTGRNIIVFYGSQTGTAEEFANRLSKDAHRYGMRGMSADPEEYDLADLSSLPEIDNALVVFCMATYGEGDPTDNAQDFYDWLQETDVDLSGVKFAVFGLGNKTYEHFNAMGKYVDKRLEQLGAQRIFELGLGDDDGNLEEDFITWREQFWPAVCEHFGVEATGEESSIRQYELVVHTDIDAAKVYMGEMGRLKSYENQKPPFDAKNPFLAAVTTNRKLNQGTERHLMHLELDISDSKIRYESGDHVAVYPANDSALVNQLGKILGADLDVVMSLNNLDEESNKKHPFPCPTSYRTALTYYLDITNPPRTNVLYELAQYASEPSEQELLRKMASSSGEGKELYLSWVVEARRHILAILQDCPSLRPPIDHLCELLPRLQARYYSIASSSKVHPNSVHICAVVVEYETKAGRINKGVATNWLRAKEPAGENGGRALVPMFVRKSQFRLPFKATTPVIMVGPGTGVAPFIGFIQERAWLRQQGKEVGETLLYYGCRRSDEDYLYREELAQFHRDGALTQLNVAFSREQSHKVYVQHLLKQDREHLWKLIEGGAHIYVCGDARNMARDVQNTFYDIVAELGAMEHAQAVDYIKKLMTKGRYSLDVWS
[1]
  kcat/Km: 7.2e+07 M⁻¹ s⁻¹
[2]
  kcat/Km: 5.4e+07 M⁻¹ s⁻¹
[3]
  kcat/Km: 3.7e+07 M⁻¹ s⁻¹
[4]
  kcat/Km: 3.5e+07 M⁻¹ s⁻¹
[5]
  kcat/Km: 8.9e+06 M⁻¹ s⁻¹
[6]
  kcat/Km: 1.4e+07 M⁻¹ s⁻¹
[7]
  kcat/Km: 3.1e+07 M⁻¹ s⁻¹
[8]
  kcat/Km: 2.4e+07 M⁻¹ s⁻¹
[9]
  kcat/Km: 1.3e+07 M⁻¹ s⁻¹
[10]
  kcat/Km: 2.9e+07 M⁻¹ s⁻¹
[11]
  kcat/Km: 5.6e+06 M⁻¹ s⁻¹
[12]
  kcat/Km: 3.4e+07 M⁻¹ s⁻¹
[13]
  kcat/Km: 5.9e+07 M⁻¹ s⁻¹
